Results on eight molecules are retold here after ChEMBL document CHEMBL1671710, “Different classes of antibiotics differentially influence shiga toxin production” (2010).

Test [1] relates to Escherichia coli. The test can be described thus: Antimicrobial activity against Escherichia coli C600::H19B in logarithmic phase encoding Stx-1 gene by broth macrodilution assay.
In test [2] the test system is Escherichia coli. The test can be described thus: Antimicrobial activity against Escherichia coli O157:H7 185 encoding stx gene by broth microdilution method. In kind it is functional, organism-based. In general terms: Dilution methods test growth across graded concentrations, often in twofold steps.
The subject of test [3] is Escherichia coli. Kind of test: microbe, parasite or virus in culture. Conditions: C600::933W.
Test [4] relates to Escherichia coli. The test can be described thus: Antimicrobial activity against Escherichia coli C600::H19B in stationary phase encoding Stx-1 gene by broth macrodilution assay.
In test [5] the test system is Escherichia coli. The test can be described thus: Antimicrobial activity against Escherichia coli O157:H7 PT-32 in stationary phase encoding Stx-1 and Stx-2 gene by broth macrodilution assay. It is filed as functional. In short, it runs like this:
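Overnight MH-broth cultures (stationary phase) were diluted 1:1,000, then 1:200. 1 ml was mixed with 1.0 ml of antibiotic in MH broth, with trimethoprim:sulfamethoxazole at 1:5, and held overnight at 37°C with rotary aeration. MIC judged visually, corresponding to ∼10^7 CFU/ml.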

In test [6] the test system is Escherichia coli. Kind of test: Antimicrobial activity against Escherichia coli O157:H7 PT-40 in stationary phase encoding Stx-2 gene by broth macrodilution assay.
Test [7] relates to Escherichia coli. The test can be described thus: Antimicrobial activity against Escherichia coli O157:H7 PT-40 in logarithmic phase encoding Stx-2 gene by broth macrodilution assay. It is filed as functional.
In test [8] the test system is Escherichia coli. Kind of test: Antimicrobial activity against Escherichia coli O157:H7 PT-32 in logarithmic phase encoding Stx-1 and Stx-2 gene by broth macrodilution assay.
Test [9] has as its system Escherichia coli. Kind of test: Antimicrobial activity against Escherichia coli C600::933W in logarithmic phase encoding Stx-2 gene by broth macrodilution assay. In kind it is functional.

Converted amounts (≈) assume the structure as drawn. The source made the active and inactive calls. No cut-off for these calls is given here.

Take `CC1(C)S[C@@H]2[C@H](NC(=O)[C@H](N)c3ccccc3)C(=O)N2[C@H]1C(=O)O` [AMPICILLIN]: the MIC amounted to 4 µg/mL (≈ 11.4 µM) in [1]; 8 µg/mL (≈ 22.9 µM) in test [3]; 8 µg/mL (≈ 22.9 µM) in test [4]; 4 µg/mL (≈ 11.4 µM) in [5]; 8 µg/mL (≈ 22.9 µM) in test [6]. The outcome in test [2] was Active.

On to `CC[C@H]1OC(=O)[C@H](C)[C@@H](O[C@H]2C[C@@](C)(OC)[C@@H](O)[C@H](C)O2)[C@H](C)[C@@H](O[C@@H]2O[C@H](C)C[C@H](N(C)C)[C@H]2O)[C@](C)(O)C[C@@H](C)CN(C)[C@H](C)[C@@H](O)[C@]1(C)O` [AZITHROMYCIN], for which the MIC in test [1] was 2 µg/mL (≈ 2.67 µM); in test [7] it was 4 µg/mL (≈ 5.34 µM); in test [3], 2 µg/mL (≈ 2.67 µM); in test [8] it was 2.6 µg/mL (≈ 3.47 µM); in test [4] it was 2 µg/mL (≈ 2.67 µM); in test [5], 2.6 µg/mL (≈ 3.47 µM). Besides, the MIC worked out at 2.6 µg/mL (≈ 3.47 µM) in test [6] and 2 µg/mL (≈ 2.67 µM) in test [9].

Regarding `CO/N=C(\C(=O)N[C@@H]1C(=O)N2C(C(=O)O)=C(CSc3nc(=O)c(O)nn3C)CS[C@H]12)c1csc(N)n1` [CEFTRIAXONE], the MIC in test [1] came out at 0.03 µg/mL (≈ 0.0541 µM); in test [7], 0.06 µg/mL (≈ 0.108 µM); in test [3], 0.03 µg/mL (≈ 0.0541 µM); in test [8], 0.03 µg/mL (≈ 0.0541 µM); in test [4] it was 0.06 µg/mL (≈ 0.108 µM); in test [5], 0.03 µg/mL (≈ 0.0541 µM). For the same molecule, the MIC worked out at 0.06 µg/mL (≈ 0.108 µM) in test [6] and 0.03 µg/mL (≈ 0.0541 µM) in test [9].

In the case of `C[C@H]1c2cccc(O)c2C(=O)C2=C(O)[C@]3(O)C(=O)C(C(N)=O)=C(O)[C@@H](N(C)C)[C@@H]3[C@@H](O)[C@@H]21.O` [DOXYCYCLINE], the MIC in [1] worked out at 0.25 µg/mL; in test [7] it was 1 µg/mL; in test [3], 1 µg/mL; in test [8], 1 µg/mL; in test [4] it was 0.5 µg/mL; in test [5], 0.5 µg/mL. Also, the results for the MIC in test [6] and in test [9] were 1 µg/mL and 0.5 µg/mL, respectively. Also, the outcome in test [2] was Active.

In the case of `C[C@@H]1O[C@@H]1P(=O)(O)O` [FOSFOMYCIN], the MIC in test [1] is 2 µg/mL (≈ 14.5 µM); in [7], 16 µg/mL (≈ 116 µM); in test [3], 2 µg/mL (≈ 14.5 µM); in test [8], 16 µg/mL (≈ 116 µM); in [4] it was 0.5 µg/mL (≈ 3.62 µM); in test [5] it was 16 µg/mL (≈ 116 µM). For the same molecule, the MIC in [6] amounted to 16 µg/mL (≈ 116 µM); in [9] it was 2 µg/mL (≈ 14.5 µM).

For the molecule `CO[C@H]1/C=C/O[C@@]2(C)Oc3c(C)c(O)c4c(O)c(c(/C=N/N5CCN(C)CC5)c(O)c4c3C2=O)NC(=O)/C(C)=C\C=C\[C@H](C)[C@H](O)[C@@H](C)[C@@H](O)[C@@H](C)[C@H](OC(C)=O)[C@@H]1C` [RIFAMPIN], the MIC in [1] came to 4 µg/mL (≈ 4.86 µM); in [7], 4 µg/mL (≈ 4.86 µM); in [3], 8 µg/mL (≈ 9.72 µM); in test [8], 4 µg/mL (≈ 4.86 µM); in test [4] it was 16 µg/mL (≈ 19.4 µM); in test [5] it was 2 µg/mL (≈ 2.43 µM). Moreover, the MIC in test [6] was determined as 16 µg/mL (≈ 19.4 µM); in [9] it was 8 µg/mL (≈ 9.72 µM).

In the case of `Cc1cc(NS(=O)(=O)c2ccc(N)cc2)no1` [SULFAMETHOXAZOLE], the MIC in test [1] turned out to be 0.004 µg/mL (≈ 0.0158 µM); in test [7], 0.13 µg/mL (≈ 0.513 µM); in test [3] it was 0.03 µg/mL (≈ 0.118 µM); in test [8], 0.13 µg/mL (≈ 0.513 µM); in test [4], 0.03 µg/mL (≈ 0.118 µM); in test [5], 0.13 µg/mL (≈ 0.513 µM). Also, the MIC in test [6] amounted to 0.13 µg/mL (≈ 0.513 µM); in test [9], 0.01 µg/mL (≈ 0.0395 µM).

Consider GENTAMICIN, for which the MIC in [7], in [5] and in [9] was 0.25 µg/mL throughout.
